Test [1] addresses T1, Type-1 angiotensin II receptor A (Rattus norvegicus, UniProt P25095).
T1 sequence (P25095 whole entry): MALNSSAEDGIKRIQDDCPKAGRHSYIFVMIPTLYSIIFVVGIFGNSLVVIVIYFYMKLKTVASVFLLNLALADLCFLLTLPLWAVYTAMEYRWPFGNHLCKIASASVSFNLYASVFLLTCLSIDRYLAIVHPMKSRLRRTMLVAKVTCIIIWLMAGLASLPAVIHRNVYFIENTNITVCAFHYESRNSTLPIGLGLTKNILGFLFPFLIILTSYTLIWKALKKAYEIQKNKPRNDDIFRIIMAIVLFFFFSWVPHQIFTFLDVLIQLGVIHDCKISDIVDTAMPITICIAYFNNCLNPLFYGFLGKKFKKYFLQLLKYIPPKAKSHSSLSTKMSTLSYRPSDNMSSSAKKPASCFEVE
In words: Displacement of [125I]Ang 2 from AT1 receptor in rat liver membranes. The format is cell membranes, Membrane. Summed up:
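Rat liver membranes (5 mg original tissue) incubated with [125I]Ang II (0.03 nM) and varying test compound in 50 mM Tris–HCl pH 7.4, 100 mM NaCl, 10 mM MgCl2, 1 mM EDTA, 0.025% bacitracin, 0.2% BSA; 25 °C for 2 h. Filtered onto polyethylamine-soaked GF/B filters, gamma counting. Nonspecific binding with 1 µM Ang II; triplicate.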

A short description of test [2]: Displacement of [125I]Ang 2 from AT2 receptor in pig uterus membranes. In kind it is cell membranes, Sus scrofa, Membrane. Summed up: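 Porcine uterine myometrial membranes (10 mg original tissue), with 1 µM losartan to block AT1, incubated with [125I]Ang II (0.03 nM) and varying test compound in Tris–HCl pH 7.4 buffer with NaCl, MgCl2, EDTA, bacitracin and BSA; 25 °C, 1.5 h. Filtered, gamma counted. Nonspecific binding with 1 µM Ang II. Ki via Cheng–Prusoff (Kd 0.73 nM), one-site fit; triplicate.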

Test [3] relates to NG108-15. The experiment in a line: Induction of neurite outgrowth in NG108-15 cells at 0.1 uM after 3 days. In kind it is functional, cell-based. Summed up:
(§1)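 NG108-15 neuroblastoma×glioma cells (AT2 only; DMEM, 10% FBS, HAT) plated at 3.6·10⁴ cells/35 mm dish, then treated daily for 3 days, alone or with PD 123,319 added 30 min beforehand. Examined by phase-contrast microscopy.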

In test [4] the test system is NG108-15. The experiment in a line: Induction of neurite outgrowth in NG108-15 cells at 1 nM after 3 days. The format is functional, cell-based. A digest of the protocol:
as §1

Activity calls are given as the source filed them. The calls are words filed in the database; no cut-off is given here.

Broadly, the Ki is a dissociation constant, usually derived from enzyme kinetics or from competition with a known ligand.

For `CCCCOC(=O)NS(=O)(=O)c1sc(CC(C)C)cc1-c1ccc(CN(CC)C(C)=O)cc1`, the inhibitory constant (Ki) in test [1] is above 10000 nM; in test [2], 126 nM.

As to `CCCCOC(=O)NS(=O)(=O)c1sc(CC(C)C)cc1-c1ccc(CC(=O)NCc2ccccc2)cc1`, the Ki in test [1] was above 10000 nM; in test [2] it was 221 nM.

With `CCCCOC(=O)NS(=O)(=O)c1sc(CC(C)C)cc1-c1ccc(CC(=O)N(C)CCCC)cc1`, the Ki in test [1] is above 10000 nM; in test [2], 367 nM.

On to `CCCCOC(=O)NS(=O)(=O)c1sc(CC(C)C)cc1-c1ccc(CN(Cc2cccnc2)C(=O)c2ccccc2)cc1`, for which the Ki in test [1] was above 10000 nM; in test [2] it was 404 nM.

As to `CCCCOC(=O)NS(=O)(=O)c1sc(CC(C)C)cc1-c1ccc(CC(=O)N(C)C)cc1`, the Ki in test [1] is above 10000 nM; in test [2], 7 nM. In addition, the outcome in the test on NG108-15 [3] was Active.

Take `CCCCOC(=O)NS(=O)(=O)c1sc(CC(C)C)cc1-c1ccc(CNC(C)=O)cc1`: the Ki in test [1] was above 10000 nM; in test [2], 5.8 nM.

For `CCCCOC(=O)NS(=O)(=O)c1sc(CC(C)C)cc1-c1ccc(CN(Cc2ccccc2)C(C)=O)cc1`, the Ki in test [1] was above 10000 nM; in test [2] it was 200 nM.

Consider `CCCCOC(=O)NS(=O)(=O)c1sc(CC(C)C)cc1-c1ccc(CN(C)C(=O)OCC)cc1`, for which the inhibition constant Ki in test [1] was above 10000 nM; in test [2] it was 9.7 nM.

Regarding `CCCCOC(=O)NS(=O)(=O)c1sc(CC(C)C)cc1-c1ccc(CN(Cc2cccnc2)C(C)=O)cc1`, the inhibition constant (Ki) is above 10000 nM in test [1] and 59 nM in test [2].

`CCCCOC(=O)NS(=O)(=O)c1sc(CC(C)C)cc1-c1ccc(CC(=O)N(Cc2ccccc2)Cc2ccccc2)cc1`: the figures for the inhibitory constant (Ki) in test [1] and in test [2] were above 10000 nM and 185 nM, respectively.

As for `CCCCOC(=O)NS(=O)(=O)c1sc(CC(C)C)cc1-c1ccc(CN(CC)C(=O)c2cccs2)cc1`, the values for the Ki in test [1] and in test [2] were above 10000 nM and 138 nM, respectively.

Turning to `CCCCOC(=O)NS(=O)(=O)c1sc(CC(C)C)cc1-c1ccc(CN(C)CC#N)cc1`, the Ki in test [1] and in test [2] was above 10000 nM throughout.

Turning to `CCCCOC(=O)NS(=O)(=O)c1sc(CC(C)C)cc1-c1ccc(CC(N)=O)cc1`, the Ki in test [1] was above 10000 nM; in test [2], 51 nM.

`CCCCOC(=O)NS(=O)(=O)c1sc(CC(C)C)cc1-c1ccc(CN(C)C(C)=O)cc1`: the inhibition constant Ki in test [1] was above 10000 nM; in test [2], 8.8 nM. For the same compound, in the test with NG108-15 [4], the result was Active.

As for `CCCCOC(=O)NS(=O)(=O)c1sc(CC(C)C)cc1-c1ccc(CC(=O)Nc2ccc(C)cc2)cc1`, the Ki in test [1] is above 10000 nM; in test [2], 58 nM.

With `CCCCOC(=O)NS(=O)(=O)c1sc(CC(C)C)cc1-c1ccc(CN(C)S(C)(=O)=O)cc1`, the Ki in test [1] is above 10000 nM; in test [2], 32 nM.

For `CCCCOC(=O)NS(=O)(=O)c1sc(CC(C)C)cc1-c1ccc(CN(C)C=O)cc1`, the Ki in test [1] is above 10000 nM; in test [2] it was 3.1 nM.

With `CCCCOC(=O)NS(=O)(=O)c1sc(CC(C)C)cc1-c1ccc(CC(=O)N(c2ccccc2)c2ccccc2)cc1`, the figures for the Ki in test [1] and in test [2] were above 10000 nM and 219 nM, respectively.

Regarding `CCCCOC(=O)NS(=O)(=O)c1sc(CC(C)C)cc1-c1ccc(CN(C)C)cc1`, the inhibition constant (Ki) in test [1] and in test [2] was above 10000 nM each time.

Take `CCCCOC(=O)NS(=O)(=O)c1sc(CC(C)C)cc1-c1ccc(CN(C)OC)cc1`: the Ki in test [1] was above 10000 nM; in test [2], 2.8 nM. In addition, the result with NG108-15 [4] was Active.

Regarding `CCCCOC(=O)NS(=O)(=O)c1sc(CC(C)C)cc1-c1ccc(CC(=O)NC)cc1`, the results for the Ki in test [1] and in test [2] were above 10000 nM and 80 nM, respectively.

With `CCCCOC(=O)NS(=O)(=O)c1sc(CC(C)C)cc1-c1ccc(CC(=O)N2CCSC2)cc1`, the Ki was above 10000 nM in test [1] and 133 nM in test [2].

As for `CCCCOC(=O)NS(=O)(=O)c1sc(CC(C)C)cc1-c1ccc(CC(=O)N(CC)Cc2ccccc2)cc1`, the Ki in test [1] is above 10000 nM; in test [2], 322 nM.

For `CCCCOC(=O)NS(=O)(=O)c1sc(CC(C)C)cc1-c1ccc(CN(C)C(C)=O)o1`, the Ki in test [1] was above 10000 nM; in test [2], 9.1 nM. For the same compound, the outcome in the test with NG108-15 [4] was Active.

For the compound `CCCCOC(=O)NS(=O)(=O)c1sc(CC(C)C)cc1-c1csc(CN(C)C(C)=O)c1`, the Ki in test [1] and in test [2] was above 10000 nM each time.

With `CCCCOC(=O)NS(=O)(=O)c1sc(CC(C)C)cc1-c1ccc(CN(C)C(C)=O)cn1`, the Ki in test [1] and in test [2] was above 10000 nM each time.

Consider `CCCCCCNC(=O)Cc1ccc(-c2cc(CC(C)C)sc2S(=O)(=O)NC(=O)OCCCC)cc1`, for which the Ki was above 10000 nM in test [1] and 158 nM in test [2].

Regarding `CCCCOC(=O)NS(=O)(=O)c1sc(CC(C)C)cc1-c1ccc(CN(C)C(=O)CCCC)cc1`, the Ki in test [1] was above 10000 nM; in test [2], 12 nM.

Turning to `CCCCOC(=O)NS(=O)(=O)c1sc(CC(C)C)cc1-c1ccc(CN(Cc2ccccc2)C(=O)CCCC)cc1`, the Ki was above 10000 nM in test [1] and 84 nM in test [2].

As to `CCCCOC(=O)NS(=O)(=O)c1sc(CC(C)C)cc1-c1ccc(CC(=O)N2CCOCC2)cc1`, the Ki in test [1] is above 10000 nM; in test [2], 124 nM.

As for `CCCCOC(=O)NS(=O)(=O)c1sc(CC(C)C)cc1-c1ccc(CN(C(C)=O)c2ccc(C)cc2)cc1`, the inhibition constant Ki was above 10000 nM in test [1] and 60 nM in test [2].

Take `CCCCOC(=O)NS(=O)(=O)c1sc(CC(C)C)cc1-c1ccc(CN(C(=O)c2ccccc2)c2ccc(C)cc2)cc1`: the figures for the inhibitory constant (Ki) in test [1] and in test [2] were above 10000 nM and 46 nM, respectively.

Source of the values: ChEMBL document CHEMBL1139832, “Selective angiotensin II AT(2) receptor agonists devoid of the imidazole ring system” (Bioorg Med Chem, 2007).
